Assay results of several laboratories.
Compare with care: the assays were run in different laboratories.

For `CC[S+]([O-])c1nc(-c2cccc(OCc3ccccc3)c2)cc(C(F)(F)F)n1` (centres unmarked), the CC50 was 20 µM (HEK-293T; cell growth or viability, ATP luminescence; 24 h).
`CC(=O)O[C@@]12CO[C@@H]1C[C@H](O)[C@@]1(C)C(=O)[C@H](O)C3=C(C)[C@@H](OC(=O)[C@H](O)[C@@H](NC(=O)OC(C)(C)C)c4ccccc4)C[C@@](O)([C@@H](OC(=O)c4ccccc4)[C@H]21)C3(C)C` has an MRT of 1.8 h (male Kunming mouse, lung; oral, 20 mg/kg).
With `CCN1CCN(Cc2ccc(NC(=O)c3ccc(C)c(NC(=O)c4cncc(-c5cccs5)c4)c3)cc2C(F)(F)F)CC1` the MRT was 3.52 h (mouse, plasma; intraperitoneal, 20 mg/kg, single dose).
With `CCCCCCCCNCC(O)c1cc(Cl)cc2c1-c1ccc(Cl)cc1C2` (racemic) the CC50 was 5.9 µM (HepG2; cell growth or viability; 48 h).
`CCS(=O)(=O)c1nc(C)cc(-c2ccccc2)n1` has a CC50 of > 60 µM (HEK-293T; cell growth or viability, ATP luminescence; 24 h).
For `C=CS(=O)(=O)c1ccc(Nc2nc(OCC3CCCCC3)c3nc[nH]c3n2)cc1`, the MRT(0-t) was 2.26 h (male BALB/c mouse, plasma; intraperitoneal, 20 mg/kg, single dose).
For `CCCCCNC[C@H](O)c1cc(Cl)cc2c1-c1ccc(Cl)cc1C2`, the CC50 was 6.3 µM (HepG2; cell growth or viability; 48 h).
With `CCOc1ccc(N(C)S(=O)(=O)c2cc(Cl)sc2C(=O)Nc2cc(Cl)cc(C(=O)O)c2)cc1OC` the MRT(0-inf) was 0.854 h (male C57BL/6 mouse, brain; intraperitoneal, 10 mg/kg).
